Experiment [1] in a line: Antiproliferative activity against human MEC2 cells after 72 hrs by Celltiter-Glo assay. In kind it is functional. As to conditions: MEC2, 72 h. An outline of the steps: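 Cells seeded at 3000/well in 96-well plates, exposed to serially diluted compound for 72 h at 37 °C, 5% CO2. Viability read by CellTiter-Glo luminescence and normalized to DMSO control. GI50 derived from curve fit, mean of three independent measurements. Culture media: DMEM/10% FBS for adherent lines; IMDM for MV4-11 and MEC-1/2; RPMI 1640 for suspension lines and CHL.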
Background: In ATP-based viability assays light output follows the ATP content of the culture.

Experiment [2] has as its target Activin receptor type-1-like (Homo sapiens) (UniProt P37023). Briefly: Binding affinity to wild-type human ACVRL1 (L164 to Q503 residues) expressed in bacterial expression system assessed as remaining unbound target protein level at 1000 nM by Kinomescan method relative to control. An outline of the steps: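 Single-point competition binding screen across a panel of 468 kinases and mutants, with the inhibitor at 1 μM. Binding is read out as percent of a DMSO control, and targets below 1 percent control were classed as strong binders.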

Experiment [3] concerns the target Cyclin-dependent kinase 9 (Homo sapiens, UniProt P50750). The experiment is described as follows: Binding affinity to wild-type human full length CDK9 (M1 to F372 residues) expressed in bacterial expression system assessed as remaining unbound target protein level at 1000 nM by Kinomescan method relative to control. An outline of the steps:
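KINOMEscan competition binding panel run at 1 μM inhibitor; binding reported as percent of DMSO control (remaining target bound versus vehicle).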

The target in experiment [4] is Citron Rho-interacting kinase (Homo sapiens) (UniProt O14578). The experiment is described as follows: Binding affinity to wild-type human partial length CIT (M68 to E432 residues) expressed in bacterial expression system assessed as remaining unbound target protein level at 1000 nM by Kinomescan method relative to control. An outline of the steps:
(§1)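 KINOMEscan competition binding profile across a panel of 468 kinases and mutants, with the inhibitor tested at a single concentration of 1 μM. Binding is reported as percent of control, meaning signal relative to a DMSO control.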

Experiment [5] has as its target Casein kinase II subunit alpha' (Homo sapiens) (UniProt P19784). The experiment is described as follows: Binding affinity to wild-type human full length CSNK2A2 (M1 to R350 residues) expressed in mammalian expression system assessed as remaining unbound target protein level at 1000 nM by Kinomescan method relative to control. The essentials:
as §1

The target in experiment [6] is Serine/threonine-protein kinase DCLK2 (Homo sapiens) (UniProt Q8N568). Briefly: Binding affinity to wild-type human partial length DCAMKL2 (K273 to V664 residues) expressed in bacterial expression system assessed as remaining unbound target protein level at 1000 nM by Kinomescan method relative to control.
For experiment [7], the target named is Ephrin type-A receptor 6 (Homo sapiens) (UniProt Q9UF33). Briefly: Binding affinity to wild-type human partial length EPHA6 (Y700 to E1046 residues) expressed in bacterial expression system assessed as remaining unbound target protein level at 1000 nM by Kinomescan method relative to control.
The target of experiment [8] is Fibroblast growth factor receptor 3 (Homo sapiens) (UniProt P22607). The experiment is described as follows: Binding affinity to wild-type human partial length FGFR3 (R442 to S771 residues) expressed in bacterial expression system assessed as remaining unbound target protein level at 1000 nM by Kinomescan method relative to control.
For experiment [9], the target named is Homeodomain-interacting protein kinase 2 (Homo sapiens) (UniProt Q9H2X6). The experiment is described as follows: Binding affinity to wild-type human partial length HIPK2 (M153 to S564 residues) expressed in mammalian expression system assessed as remaining unbound target protein level at 1000 nM by Kinomescan method relative to control. The essentials: (§2)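 KINOMEscan binding panel of 468 kinases/mutants. Inhibitor was tested at a single concentration of 1 μM. Binding is reported as percent of control, defined relative to a DMSO control.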

In experiment [10] the target is Hormonally up-regulated neu tumor-associated kinase (Homo sapiens) (UniProt P57058). The experiment is described as follows: Binding affinity to wild-type human partial length HUNK (A31 to K354 residues) expressed in bacterial expression system assessed as remaining unbound target protein level at 1000 nM by Kinomescan method relative to control. An outline of the steps:
as §2

Experiment [11] concerns the target Mitogen-activated protein kinase kinase kinase 9 (Homo sapiens) (UniProt P80192). The experiment is described as follows: Binding affinity to wild-type human partial length MLK1 (V88 to W426 residues) expressed in bacterial expression system assessed as remaining unbound target protein level at 1000 nM by Kinomescan method relative to control. The essentials:
as §2

In experiment [12] the target is Serine/threonine-protein kinase 3 (Homo sapiens) (UniProt Q13188). The experiment is described as follows: Binding affinity to wild-type human partial length MST2 (D17 to E318 residues) expressed in bacterial expression system assessed as remaining unbound target protein level at 1000 nM by Kinomescan method relative to control. The essentials:
as §2

The target of experiment [13] is Serine/threonine-protein kinase 38-like (Homo sapiens) (UniProt Q9Y2H1). The experiment is described as follows: Binding affinity to wild-type human partial length NDR2 (N34 to E447 residues) expressed in bacterial expression system assessed as remaining unbound target protein level at 1000 nM by Kinomescan method relative to control.
For experiment [14], the target named is Phosphorylase b kinase gamma catalytic chain, skeletal muscle/heart isoform (Homo sapiens) (UniProt Q16816). The experiment is described as follows: Binding affinity to wild-type human full length PHKG1 (M1 to Y387 residues) expressed in bacterial expression system assessed as remaining unbound target protein level at 1000 nM by Kinomescan method relative to control. An outline of the steps:
as §1

Experiment [15] addresses Membrane-associated tyrosine- and threonine-specific cdc2-inhibitory kinase (Homo sapiens) (UniProt Q99640). Briefly: Binding affinity to wild-type human partial length PKMYT1 (A88 to G366 residues) expressed in bacterial expression system assessed as remaining unbound target protein level at 1000 nM by Kinomescan method relative to control.
Experiment [16] addresses Protein kinase C delta type (Homo sapiens) (UniProt Q05655). Briefly: Binding affinity to wild-type human partial length PRKCD (Q328 to D676 residues) expressed in bacterial expression system assessed as remaining unbound target protein level at 1000 nM by Kinomescan method relative to control.
The target of experiment [17] is Serine/threonine-protein kinase PRP4 homolog (Homo sapiens) (UniProt Q13523). Briefly: Binding affinity to wild-type human partial length PRP4 (D657 to I1007 residues) expressed in bacterial expression system assessed as remaining unbound target protein level at 1000 nM by Kinomescan method relative to control.
Experiment [18] concerns the target Protein-tyrosine kinase 2-beta (Homo sapiens) (UniProt Q14289). The experiment is described as follows: Binding affinity to wild-type human full length PYK2 (M1 to E967 residues) expressed in bacterial expression system assessed as remaining unbound target protein level at 1000 nM by Kinomescan method relative to control. An outline of the steps:
(§3)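 Profiled in a KINOMEscan binding panel with the inhibitor at a single concentration of 1 μM. Binding to each kinase was read out as percent of control, relative to a DMSO control. Strong binders were defined as those with a percent control value below 1.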

In experiment [19] the target is Serine/threonine-protein kinase TAO3 (Homo sapiens) (UniProt Q9H2K8). Briefly: Binding affinity to wild-type human partial length TAOK3 (M1 to T316 residues) expressed in mammalian expression system assessed as remaining unbound target protein level at 1000 nM by Kinomescan method relative to control.
Experiment [20] deals with Serine/threonine-protein kinase 32A (Homo sapiens) (UniProt Q8WU08). Briefly: Binding affinity to wild-type human full length YANK1 (M1 to L396 residues) expressed in mammalian expression system assessed as remaining unbound target protein level at 1000 nM by Kinomescan method relative to control. An outline of the steps: as §3

A word on the GI50: it is the concentration at which growth is held to half of that of the control.

In [1], `COCCN[C@H]1CC[C@H](Nc2cc(-c3csc(NCC4(C#N)CCOCC4)n3)c(Cl)cn2)CC1` came in with a GI50 of 37 nM. The Activity in [2] is 100%; in [3] it was 0.9%; in experiment [4], 23%; in experiment [5] it was 99%; in experiment [6], 96%; in experiment [7], 100%. Besides, the Activity is 89% in experiment [8]; 74% in experiment [9]; 81% in experiment [10]; 86% in experiment [11]; 69% in experiment [12]; 78% in experiment [13]. Further, the Activity was 69% in experiment [14]; 100% in [15]; 91% in experiment [16]; 100% in experiment [17]; 90% in experiment [18]; 15% in [19]. The Activity in experiment [20] came out at 100%.

Values taken from ChEMBL document CHEMBL4261600 (Eur J Med Chem, 2018).
